# Sampled rows, rich in hits. Any-hit rate of the full collection: about 1.2%.
# RAD54 inh: RAD54 (human) branch migration inhibition; Q92698; RAD54 Holliday junction branch migration, FAM/BHQ fluorescence; inhibition, % at 10.4 µM; hit rate 0.14% among 360,000; AID 602329;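 active = mean normalized replicate activity at least 40 and at least half of replicates scoring 40 or more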;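 also: 0% = median of neutral control wells and 100% = median of positive control wells; inhibitors cause a drop in the FAM fluorescence signal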
# MLL AF4-AF9 inh: inhibitors of human MLL-AF4/AF9 interaction; P42568; AlphaScreen, biotin-AF4 peptide binding to FLAG-AF9; inhibition, % at 10 µM; hit rate 0.47% among 350,000; AID 651704;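 active = every replicate reaching a set inhibition limit, whatever the replicate mean, cut at about 25% in these data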;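 also: 0% = plate neutral control median and 100% = total signal loss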
# Target sequence (P42568 whole entry, looked up): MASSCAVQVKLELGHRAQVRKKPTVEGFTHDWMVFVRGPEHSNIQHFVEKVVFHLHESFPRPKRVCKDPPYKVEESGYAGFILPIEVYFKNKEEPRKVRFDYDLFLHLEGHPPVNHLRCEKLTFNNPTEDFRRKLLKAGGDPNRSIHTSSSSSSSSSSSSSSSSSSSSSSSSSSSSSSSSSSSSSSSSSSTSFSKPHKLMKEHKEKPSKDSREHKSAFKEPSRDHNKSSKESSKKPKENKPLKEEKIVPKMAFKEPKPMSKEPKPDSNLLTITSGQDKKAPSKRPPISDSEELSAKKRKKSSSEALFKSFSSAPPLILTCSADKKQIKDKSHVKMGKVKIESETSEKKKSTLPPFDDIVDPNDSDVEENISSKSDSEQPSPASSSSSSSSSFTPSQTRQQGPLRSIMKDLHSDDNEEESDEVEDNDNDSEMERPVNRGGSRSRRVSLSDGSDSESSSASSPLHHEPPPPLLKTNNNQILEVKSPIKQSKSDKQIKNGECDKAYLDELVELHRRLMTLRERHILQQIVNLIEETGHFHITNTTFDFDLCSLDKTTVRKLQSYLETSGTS
# NSD2 inh: blocks human histone methyltransferase NSD2. O96028. NSD2 peptide methylation, AlphaScreen, 120 min. inhibition, % at 12.5 µM. hit rate 0.54% among 310,000. AID 743445; in the data active = inhibition above about 50%
# FN deposit inh: fibronectin deposition inhibition. AH1F fibroblasts, Alexa488-fibronectin deposition fluorescence, overnight. inhibition, % at 12.6 µM. hit rate 0.086% among 350,000;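 active = mean inhibition across replicates of 30% or more, regardless of how many single replicates reach that level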;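 also: positive control wells lacked labelled fibronectin entirely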
#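 Assay system: AH1F fibroblasts / Quantity: 10000 cells per well / Medium: DMEM plus 2% serum, read in PBS / Reagent: labelled fibronectin 24 nM / Dosing: single dose, pinned / Times: 1 h cell attachment, overnight exposure to compound and label / Signal: fluorescence, ex 485 nm, em 525 nm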
# N-glyco inh: N-linked glycosylation inhibition | reporter increase, % at 12.5 µM | hit rate 0.23% among 360,000 | AID 588692 | D54 ERlucT glycosylation luciferase reporter, 24 h; percent of 100 nM tunicamycin response;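 active = mean luciferase reporter signal, scaled so untreated is 0 and the glycosylation-blocking control 100, at or above a set limit in every replicate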;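 also: luciferase carries N-glycosylation sites so blocking glycosylation raises the light; 0% = median of neutral control wells and 100% = median of 100 nM tunicamycin wells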
# RAD52 inh: inhibitors of human RAD52 DNA annealing; P43351; recombinant RAD52 DNA annealing, FRET fluorescence; inhibition, % at 18.7 µM; hit rate 0.46% among 360,000;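 active = every replicate showing at least 50% inhibition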
# Numbers without * were called inactive; · = no result given; ! = not confirmed by another sample.
SMILES,RAD54 inh,MLL AF4-AF9 inh,NSD2 inh,FN deposit inh,N-glyco inh,RAD52 inh
c1cc2c3c(cccc3c1)C(N1CCCCCC1)=N2,18,·,-2,0,10,·
COc1ccccc1NC(=O)c1nc(S(=O)(=O)Cc2ccccc2)ncc1Cl,4,1,-3,42*,-20,-11
O=C(C[C@H]1CC[C@@H]2[C@H](COC[C@@H](O)CN2S(=O)(=O)c2ccc(Cl)cc2)O1)NCc1ccncn1,10,-3,·,1,·,-14
C[C@H]1CCCCO[C@@H](CN(C)C(=O)Cc2ccccc2)[C@@H](C)CN([C@@H](C)CO)C(=O)c2cc(NS(=O)(=O)c3cccs3)ccc2O1,-4,7,·,·,·,-17
CN(C)S(=O)(=O)c1ccc(N2CCCC2)c(C(=O)Nc2nc3ccc(F)cc3s2)c1,-1,-19,0,5,63*,-28
CC(=O)Nc1ccc2c(O)cc(S(=O)(=O)O)cc2c1,-4,-1,10,3,0,-38
O=C(C[C@H]1CC[C@@H]2[C@H](COC[C@@H](O)CN2S(=O)(=O)c2ccccc2)O1)Nc1ccc(-c2ccccc2)cc1,-11,0,·,3,·,3
CCCCN(CC)CCCNC(=O)c1cn(CC)c2ccc(S(=O)(=O)N3CCc4ccccc4C3)cc2c1=O,·,6,37,-5,-6,3
O=c1cc(CSc2nnc(-c3cccs3)o2)c2c(ccc3ccccc32)o1,·,·,4,·,·,·
CC1(C)CC2CC(C)(CN2/C=C2/CCCCC2=O)C1 (centres undefined),-20,32*,-1,-3,0,-30
CN(C)CCCN(C(=O)c1ccc2c(c1)CCCC2)c1nc2ccc(Cl)cc2s1,·,27*,-2,4,-8,42
CC(=O)Nc1cccc2c1O[C@H](CN(C)C(=O)OC(C)(C)C)[C@H](C)CN(C)C2=O,·,·,·,-11,·,·
CCN(Cc1ccncc1)C(=O)c1ccc2c(c1)S(=O)(=O)c1ccccc1C2=O,·,1,0,39*,-1,-15
CN(C)S(=O)(=O)c1ccc(N2CCCC2)c(C(=O)Nc2nc3ccccc3s2)c1,-2,4,0,-7,90*,-12
O=C1[C@H]2[C@@H](c3ccc(F)cc3)N3C(=O)N(c4cccc(F)c4)C(=O)[C@@]3(Cc3ccccc3)[C@H]2C(=O)N1C1CCCCC1,-10,-6,·,-4,14,-6
CCOC(=O)CC1=NN(c2ccccc2)C(=O)C1=c1sc(=C2SC(C)=C(C)N2CC)c(=O)n1CC,1,40*,-4,4,1,-13
CO[C@@H]1CN(C)C(=O)c2cc(NC(=O)C3CCC3)ccc2OC[C@@H](C)N(Cc2nccs2)C[C@@H]1C,3,0,·,-6,·,-27
O=C(CSc1ccccc1)Nc1ccc(-c2nc3ccccc3[nH]2)cc1,·,·,-1,-1,9,·
O=c1cc(N=Nc2ccc(Cl)cc2)[nH]c(=O)[nH]1,1,-15,20,3,70*,-10
N#Cc1cccc(-c2ccc(C3[C@@H]4CN(C(=O)c5ccc6c(c5)OCO6)C[C@H]3N4)cc2)c1 (some centres undefined),·,·,·,-5,·,·
C[C@H]1CN([C@@H](C)CO)C(=O)c2cc(-c3ccc(F)cc3)cnc2O[C@H]1CN(C)C(=O)Nc1ccccc1F,3,0,·,-1,·,-2
Cn1nc(-c2ccc(Cl)cc2)nc2c(=O)n(C)c(=O)nc1-2,58*,-2,·,12,·,·
CCNC(=O)Nc1ccc2c(c1)C(=O)N(C)[C@H]1CC[C@H](CC(=O)Nc3ccccc3F)O[C@@H]1CO2,6,·,·,-1,·,·
Cc1ccc(NC(=O)CN(C)C(=O)Cn2ncc(Cl)c(Cl)c2=O)cc1,2,-9,6,36*,-16,-11
COc1ccc(C(=O)Nc2ccc3c(c2)OC[C@@H](C)N(C(C)=O)C[C@H](C)[C@@H](OC)CN(C)C3=O)cc1,-7,-1,·,-5,·,2
SMILES,RAD54 inh,MLL AF4-AF9 inh,NSD2 inh,FN deposit inh,N-glyco inh,RAD52 inh
O=C(COC(=O)c1cc(Cl)nc(Cl)c1)NC1CCCCC1,·,·,-1,·,·,·
COc1ccc(C2CC(c3ccc4ccccc4c3)=NN2C(=O)CNC2CCCCC2)cc1 (centres undefined),7,28*,-5,-3,0,19
Cn1nc(C(F)(F)F)c(/C=N/OC(=O)c2ccccc2Cl)c1SCc1ccccc1Cl,0,·,1,-2,58*,·
CCC(=O)Nc1ccc2c(c1)C(=O)N(C)C[C@H](OC)[C@@H](C)CN(C(=O)C1CC1)[C@H](C)CO2,-2,-2,·,5,·,-5
CCN1CCSc2ccc(C(=O)NCc3ccccc3Br)cc21,-2,-3,·,6,-2,-10
CCC(=O)N1CC2(CN(Cc3ccc(Cl)cc3)C2)c2c(n(C)c3cc(OC)ccc23)[C@@H]1CO,·,38*,·,·,·,-1
CCCCCCCCOC(=O)c1c(CSC(=N)N)n(C)c2cc(Br)c(OC(C)=O)cc12,-1,6,-1,14,-8,83*
O=C(/C=C/c1cccnc1)c1ccc(F)cc1,·,·,13,·,·,·
COc1ccc2c(c1)C(=O)N1[C@H]3c4cc(Br)ccc4OC[C@@H]3[C@H](c3ccccc3)[C@]1(C)C(=O)N2,4,·,·,·,37*,·
CN(C)C(=O)c1cccc(-c2ccccc2[C@H]2[C@@H](C#N)N(C(=O)C3CCC3)[C@@H]2CO)c1,·,1,·,-8,·,-7
O=C(CNC(=O)c1ccco1)Nc1ccc(N2CCCCCC2)cc1,-5,5,1,4,3,-10
C[C@@H]1CCCCO[C@H](CN(C)C)[C@H](C)CN([C@@H](C)CO)C(=O)c2cc(NC(=O)Nc3ccccc3)ccc2O1,2,-5,·,·,·,7
COc1ccc(NC(=O)c2ccc(-n3cnnn3)cc2)c([N+](=O)[O-])c1,1,26*,-12,-1,2,-21
CC(=O)N(C)C[C@@H]1Oc2cc(-c3cncnc3)ccc2S(=O)(=O)N([C@H](C)CO)C[C@H]1C,9,-3,·,7,·,6
CCCNC(=O)N1CC2(CN(CC3CCCC3)C2)c2c(n(C)c3cc(OC)ccc23)[C@H]1CO,·,28*,·,·,·,16
COc1cccc(CN2C[C@@H]3N[C@H](C2)C3c2ccc(-c3ccc(C#N)cc3)cc2)c1 (some centres undefined),·,5,·,-3,·,71*!
CCOC(=O)/C(=C\c1ccccc1)C(=O)c1cc(C(C)=O)c(Nc2ccccc2)s1,9,·,4,·,35*,·
COc1ccc(S(=O)(=O)N(C)C[C@H]2Oc3ccc(NC(=O)NC(C)C)cc3C(=O)N([C@@H](C)CO)C[C@H]2C)cc1,·,·,·,5,·,·
CC(=O)N(C)C[C@H]1Oc2ncc(C3=CCCC3)cc2C(=O)N([C@@H](C)CO)C[C@H]1C,0,-6,·,4,·,1
COc1ccc2c(c1)C(=O)N1[C@H]3c4cc(Cl)ccc4OC[C@@H]3[C@H](c3ccccc3)[C@]1(C)C(=O)N2,0,·,·,4,38*,·
